Assay results published in ChEMBL document CHEMBL4270548, “Discovery of a potent glucokinase activator with a favorable liver and pancreas distribution pattern for the treatment of type 2 diabetes mellitus” (Eur J Med Chem, 2018).
Values after ≈ are worked out from the molar mass of the structure shown. Active and inactive are the calls of the source. No cut-off for these calls is given here.

How the values were obtained:
[1] = Ratio of AUC (0 to 1.5 hrs) in C57BL/6J mouse liver to plasma at 30 mg/kg, po administered as single dose by LC/MS/MS analysis; format: ADME, organism-based; details: liver and plasma, read-out: Ratio AUC
[2] = Ratio of AUC (0 to 1.5 hrs) in C57BL/6J mouse liver to pancreas at 10 mg/kg, po administered as single dose by LC/MS/MS analysis; format: ADME, organism-based; details: in vivo
[3] = AUC (0 to 1.5 hrs) in C57BL/6J mouse pancreas at 10 mg/kg, po administered as single dose by LC/MS/MS analysis; format: ADME, organism-based; parameters: dose 10 mg/kg, time < 1.5 hr, route oral; details: in vivo
[4] = AUC (0 to 1.5 hrs) in C57BL/6J mouse plasma at 5 mg/kg, po administered as single dose by LC/MS/MS analysis; format: ADME, organism-based; parameters: time < 1.5 hr, dose 5 mg/kg, route oral
[5] = Ratio of AUC (0 to 1.5 hrs) in C57BL/6J mouse pancreas to plasma at 5 mg/kg, po administered as single dose by LC/MS/MS analysis; format: ADME, organism-based; details: pancreas and plasma, read-out: Ratio AUC
[6] = AUC (0 to 1.5 hrs) in C57BL/6J mouse liver at 5 mg/kg, po administered as single dose by LC/MS/MS analysis; format: ADME, organism-based; parameters: dose 5 mg/kg, time < 1.5 hr, route oral; details: in vivo
[7] = Ratio of AUC (0 to 1.5 hrs) in C57BL/6J mouse liver to plasma at 10 mg/kg, po administered as single dose by LC/MS/MS analysis; format: ADME, organism-based; details: liver and plasma, read-out: Ratio AUC
Mus musculus [8] = assay: Antidiabetic activity in C57BL/6J mouse assessed as increase in insulin secretion at 30 mg/kg, po measured up to 60 mins by ELISA; format: functional, organism-based
How it was run: (§1)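 Male C57BL/6J mice (8 weeks) fasted 2 h, then dosed orally at time 0 (n = 8/group). Tail vein insulin measured at 0, 30 and 60 min by ultra-sensitive mouse insulin ELISA. Mean ± SEM, Dunnett's test.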

[9] = Ratio of AUC (0 to 1.5 hrs) in C57BL/6J mouse pancreas to plasma at 30 mg/kg, po administered as single dose by LC/MS/MS analysis; format: ADME, organism-based; details: pancreas and plasma, read-out: Ratio AUC
[10] = Ratio of AUC (0 to 1.5 hrs) in C57BL/6J mouse pancreas to plasma at 10 mg/kg, po administered as single dose by LC/MS/MS analysis; format: ADME, organism-based; details: pancreas and plasma, read-out: Ratio AUC
[11] = Ratio of AUC (0 to 1.5 hrs) in C57BL/6J mouse liver to plasma in C57BL/6J mouse at 5 mg/kg, po administered as single dose by LC/MS/MS analysis; format: ADME, organism-based; details: liver and plasma, read-out: Ratio AUC
[12] = Ratio of AUC (0 to 1.5 hrs) in C57BL/6J mouse liver to pancreas at 30 mg/kg, po administered as single dose by LC/MS/MS analysis; format: ADME, organism-based; details: in vivo
[13] = AUC (0 to 1.5 hrs) in C57BL/6J mouse pancreas at 30 mg/kg, po administered as single dose by LC/MS/MS analysis; format: ADME, organism-based; parameters: time < 1.5 hr, dose 30 mg/kg, route oral; details: in vivo
[14] = Ratio of AUC (0 to 1.5 hrs) in C57BL/6J mouse liver to pancreas at 5 mg/kg, po administered as single dose by LC/MS/MS analysis; format: ADME, organism-based; details: in vivo
[15] = AUC (0 to 1.5 hrs) in C57BL/6J mouse plasma at 10 mg/kg, po administered as single dose by LC/MS/MS analysis; format: ADME, organism-based; parameters: time < 1.5 hr, dose 10 mg/kg, route oral
Mus musculus [16] = assay: Toxicity in C57BL/6J mouse assessed as hypoglycemia at 30 mg/kg, po measured up to 300 mins by glucometric method; format: organism-based; details: in vivo, 5 h
[17] = AUC (0 to 1.5 hrs) in C57BL/6J mouse liver at 30 mg/kg, po administered as single dose by LC/MS/MS analysis; format: ADME, organism-based; parameters: dose 30 mg/kg, time < 1.5 hr, route oral; details: in vivo
[18] = AUC (0 to 1.5 hrs) in C57BL/6J mouse plasma at 30 mg/kg, po administered as single dose by LC/MS/MS analysis; format: ADME, organism-based; parameters: dose 30 mg/kg, time < 1.5 hr, route oral
[19] = AUC (0 to 1.5 hrs) in C57BL/6J mouse liver at 10 mg/kg, po administered as single dose by LC/MS/MS analysis; format: ADME, organism-based; parameters: time < 1.5 hr, dose 10 mg/kg, route oral; details: in vivo
[20] = AUC (0 to 1.5 hrs) in C57BL/6J mouse pancreas at 5 mg/kg, po administered as single dose by LC/MS/MS analysis; format: ADME, organism-based; parameters: dose 5 mg/kg, time < 1.5 hr, route oral; details: in vivo
Mus musculus [21] = assay: Antidiabetic activity in po dosed C57BL/6J mouse assessed as reduction in blood glucose level administered for 15 to 30 mins prior to glucose challenge measured up to 120 mins post dose by OGTT; format: functional, organism-based
How it was run: (§2)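 Fasted male C57BL/6J or ob/ob mice (8 weeks, n = 8/group) dosed orally in 0.5% methylcellulose 15 or 30 min before a 2 g/kg oral glucose load. Tail vein glucose measured by glucometer at −15 or −30, 0, 20, 40, 60, 90 and 120 min. Incremental glucose AUC0-120 min compared with vehicle. Mean ± SEM, Dunnett's test.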

hERG (KCNH2) = hERG (KCNH2) (Homo sapiens, UniProt Q12809); assay: Inhibition of [3H]-dofetilide binding to human ERG expressed in HEK293 cell membranes at 30 uM after 1 hr by scintillation proximity assay relative to control; details: HEK293 cell membranes that express hERG, probe [3H]-dofetilide
How it was run: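 hERG-HEK293 membranes with 10 nM final [3H]-dofetilide and poly-L-lysine SPA beads in 50 mM Tris-Cl, 1.0 mM MgCl2, 10 mM KCl, pH 7.4. Shaken 1 h, beads settled 3 h, then scintillation counting. Normalized to DMSO (0%) and E-4031 (100% inhibition). Single-point at 30 µM, mean ± SEM, n = 3.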

Mus musculus [22] = assay: Antidiabetic activity in C57BL/6J mouse assessed as reduction in blood glucose AUC (0 to 120 mins) at 30 mg/kg, po dosed 30 minutes prior to glucose challenge by OGTT relative to control; format: functional; parameters: scale not given: the % may be the effect or the level left; how it was run: as §2
[23] = biological target: T1, Hexokinase-4 (Homo sapiens) (UniProt P35557); assay: Activation of human glucokinase assessed as conversion of D-glucose to D-glucose-6-phosphate at 10 uM preincubated for 10 mins […] measured for 5 mins at 30 secs time interval by G6PDH/NADP coupled assay relative to RO0281675
T1 sequence (whole entry): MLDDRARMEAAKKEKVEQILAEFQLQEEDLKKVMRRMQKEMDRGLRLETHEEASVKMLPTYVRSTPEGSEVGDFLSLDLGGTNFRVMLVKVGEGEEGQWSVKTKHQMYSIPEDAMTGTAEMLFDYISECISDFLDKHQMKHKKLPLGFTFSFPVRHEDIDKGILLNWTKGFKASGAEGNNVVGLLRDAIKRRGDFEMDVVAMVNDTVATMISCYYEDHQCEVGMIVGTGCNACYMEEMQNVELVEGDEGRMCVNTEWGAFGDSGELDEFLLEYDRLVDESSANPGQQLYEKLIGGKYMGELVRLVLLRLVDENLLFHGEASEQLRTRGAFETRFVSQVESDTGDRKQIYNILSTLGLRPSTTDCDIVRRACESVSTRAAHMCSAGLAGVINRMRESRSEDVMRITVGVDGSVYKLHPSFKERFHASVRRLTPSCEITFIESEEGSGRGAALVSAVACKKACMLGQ
How it was run: (§3)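 Human GK in 25 mM HEPES pH 7.1, 25 mM KCl, 2 mM MgCl2, 1 mM NADP, 1 mM DTT, 2 U/mL G6PDH and 5 mM D-glucose. Compound at 10 µM preincubated 10 min at room temperature. Started with 20 mM ATP (added stock). A340 read every 30 s for 5 min, slope from the first 3 min. Fold over DMSO, or relative scale (DMSO 0, 10 µM reference activator 1). Mean ± SEM, n = 3.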

[24] = biological target: T1, Hexokinase-4 (Homo sapiens); assay: Activation of human glucokinase assessed as conversion of D-glucose to D-glucose-6-phosphate at 10 uM preincubated for 10 mins followed by 5 mM glucose addition measured for 5 mins at 30 secs time interval by G6PDH/NADP coupled assay relative to control; how it was run: as §3
[25] = Cmax in mouse at 30 mg/kg, po administered as single dose by LC/MS/MS analysis; details: in vivo
[26] = Aqueous solubility of the compound in phosphate buffered saline at pH 7.4 at 8 to 2000 uM by nephelometric method; format: physicochemical
How it was run: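 Compound serial dilutions (8 µM–2 mM, before addition to buffer) transferred into PBS pH 7.4 (5 µL into 95 µL). Solubility read by nephelometry. Only wells with blank below mean blank + 2SD were used.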

Mus musculus [27] = assay: Antidiabetic activity in po dosed C57BL/6J mouse assessed as reduction in blood glucose level administered 15 mins prior to glucose challenge measured up to 120 mins post dose by OGTT; format: functional, organism-based; how it was run: as §2
Mus musculus [28] = assay: Antidiabetic activity in ob/ob mouse assessed as reduction in plasma glucose level at 10 to 30 mg/kg, po bid administered for 28 days measured at post last dose by glucometric method; format: functional, organism-based
How it was run: (§4)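 Male ob/ob mice (9 weeks) dosed orally twice daily for 4 weeks, vehicle 0.5% MC. Plasma glucose measured by portable glucometer at 2 and 4 weeks. Liver TG assessed at the end of treatment. Mean ± SEM (n = 10), Dunnett's test versus vehicle.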

Mus musculus [29] = assay: Antidiabetic activity in C57BL/6J mouse assessed as increase in insulin secretion at 100 mg/kg, po measured up to 60 mins by ELISA; format: functional, organism-based; how it was run: as §1
Mus musculus [30] = assay: Antidiabetic activity in po dosed ob/ob mouse assessed as reduction in blood glucose level administered for 15 to 30 mins prior to glucose challenge measured up to 120 mins post dose by OGTT; format: functional, organism-based; how it was run: as §2
Mus musculus [31] = assay: Antidiabetic activity in ob/ob mouse assessed as reduction in plasma glucose level at 10 to 30 mg/kg, po bid administered for 14 days measured at post last dose by glucometric method; format: functional, organism-based; how it was run: as §4

Sequence of hERG (KCNH2) (Q12809 whole entry): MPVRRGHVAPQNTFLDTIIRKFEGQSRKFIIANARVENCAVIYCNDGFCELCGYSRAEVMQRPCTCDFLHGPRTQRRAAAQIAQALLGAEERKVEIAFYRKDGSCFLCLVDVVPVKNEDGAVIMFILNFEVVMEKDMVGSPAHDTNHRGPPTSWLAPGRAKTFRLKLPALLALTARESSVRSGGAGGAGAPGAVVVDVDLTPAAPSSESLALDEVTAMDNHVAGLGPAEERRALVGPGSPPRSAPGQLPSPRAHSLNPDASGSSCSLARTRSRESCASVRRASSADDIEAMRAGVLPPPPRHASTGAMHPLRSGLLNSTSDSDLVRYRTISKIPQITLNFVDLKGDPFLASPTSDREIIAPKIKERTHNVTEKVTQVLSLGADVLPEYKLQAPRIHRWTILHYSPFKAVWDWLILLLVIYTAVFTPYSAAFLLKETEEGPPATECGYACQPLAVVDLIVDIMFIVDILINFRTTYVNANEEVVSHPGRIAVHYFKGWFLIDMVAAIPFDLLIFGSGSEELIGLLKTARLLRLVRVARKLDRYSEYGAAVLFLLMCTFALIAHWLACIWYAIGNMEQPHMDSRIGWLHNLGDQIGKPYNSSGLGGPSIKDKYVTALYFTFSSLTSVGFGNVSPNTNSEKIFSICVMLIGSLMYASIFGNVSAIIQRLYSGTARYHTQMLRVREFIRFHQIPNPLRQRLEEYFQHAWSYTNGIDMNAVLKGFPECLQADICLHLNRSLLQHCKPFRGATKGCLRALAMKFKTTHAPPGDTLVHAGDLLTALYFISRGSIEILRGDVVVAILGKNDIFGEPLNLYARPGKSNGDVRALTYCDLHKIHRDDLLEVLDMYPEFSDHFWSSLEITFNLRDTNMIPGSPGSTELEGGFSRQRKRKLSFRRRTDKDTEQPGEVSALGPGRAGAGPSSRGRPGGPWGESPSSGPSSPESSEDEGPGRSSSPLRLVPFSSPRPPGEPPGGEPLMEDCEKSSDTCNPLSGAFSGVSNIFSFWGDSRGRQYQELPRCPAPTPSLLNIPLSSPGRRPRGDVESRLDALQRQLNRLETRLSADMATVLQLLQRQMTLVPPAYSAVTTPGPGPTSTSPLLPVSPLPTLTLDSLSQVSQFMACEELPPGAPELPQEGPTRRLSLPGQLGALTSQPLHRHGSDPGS

## CS(=O)(=O)c1ccc([C@@H](C[C@H]2CCC(=O)C2)C(=O)Nc2cnccn2)cc1Cl [PIRAGLIATIN]
[1]
  Kp: 6.8
[2]
  Ratio AUC: 3.2
[3]
  AUC: 1020 ng·h/g
[4]
  AUC(0-t) at 1.5 h: 351 ng·h/mL
[5]
  Kp: 1.4
[6]
  AUC: 1470 ng·h/g
[7]
  Kp: 5.6
Mus musculus [8]
  Activity: Active
[9]
  Kp: 2.2
[10]
  Kp: 1.8
[11]
  Kp: 4.2
[12]
  Ratio AUC: 3.1
[13]
  AUC: 5030 ng·h/g
[14]
  Ratio AUC: 2.9
[15]
  AUC(0-t) at 1.5 h: 574 ng·h/mL
Mus musculus [16]
  Activity: Toxic
[17]
  AUC: 15700 ng·h/g
[18]
  AUC(0-t) at 1.5 h: 2330 ng·h/mL
[19]
  AUC: 3230 ng·h/g
[20]
  AUC: 505 ng·h/g
Mus musculus [21]
  Activity: Dose-dependent effect

## Cc1sc(C2CCCN2C(=O)CN(C)CCC(=O)O)cc1C(=O)Nc1ncc(F)s1.Cl (stereo unspecified)
hERG (KCNH2)
  inhibition at 1 h, 30 µM: 17%
Mus musculus [22]
  Activity: 47%
[23]
  fold change (FC): 0.466
[24]
  fold change (FC): 4.89

## Cc1sc(C2CCCN2C(=O)CN(C)CC(=O)O)cc1C(=O)Nc1ncc(Cl)s1.Cl (stereo unspecified)
hERG (KCNH2)
  inhibition at 1 h, 30 µM: 11%
Mus musculus [22]
  Activity: 82%
[23]
  fold change (FC): 0.718
[24]
  fold change (FC): 8.35

## Cc1sc(-c2ccccc2C(N)=O)cc1C(=O)Nc1nc2c(s1)CCC2
[25]
  Cmax: < 1 µM
[23]
  fold change (FC): 0.699
[24]
  fold change (FC): 6.23
[26]
  solubility kinetic: 1.95 µM (≈ 0.748 µg/mL)

## Cc1sc([C@@H]2CCCN2C(=O)CN(C)C)cc1C(=O)Nc1ncc(Cl)s1.Cl
[25]
  Cmax: > 9 µM
Mus musculus [27]
  Activity: Active
hERG (KCNH2)
  inhibition at 1 h, 30 µM: 101%
[23]
  fold change (FC): 0.65
[24]
  fold change (FC): 10.4
[26]
  solubility kinetic: 7.81 µM

## CCN(CC(=O)O)CC(=O)N1CCC[C@H]1c1cc(C(=O)Nc2ncc(F)s2)c(C)s1
Mus musculus [28]
  Activity: Active
Mus musculus [29]
  Activity: Active
Mus musculus [30]
  Activity: Dose-dependent effect
[23]
  fold change (FC): 0.87
[24]
  fold change (FC): 8.6
Mus musculus [31]
  Activity: Active
Mus musculus [21]
  Activity: Dose-dependent effect
